From PMC9056355 (RSC Advances, 2020)

Assays:
mice (immobility in FST) = experiment: Forced swimming test; assay type: in vivo, Kunming mice; details: for Antidepressant activity in FST, significance compared with the control group: mice, 40 mg kg^-1; for Relationship between dose and antidepressant activity in FST: mice, 10, 20 and 40 mg kg^-1 (Fig. 3)
Method in brief: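 Kunming mice (18–22 g) with free access to food and water; test compound in 0.5% methylcellulose or DMSO, given by intraperitoneal or subcutaneous injection at 40 mg kg−1; fluoxetine as positive control; test time 0.5 h. Read-out is immobility duration (s) and DID (%), compared with the control group by one-way ANOVA. A dose series of 10, 20 and 40 mg kg−1 was also run.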

5-HT1A receptor = target: T1, 5-HT1A receptor (Homo sapiens, UniProt P08908); experiment: biochemical
T1 sequence (P08908 1-422): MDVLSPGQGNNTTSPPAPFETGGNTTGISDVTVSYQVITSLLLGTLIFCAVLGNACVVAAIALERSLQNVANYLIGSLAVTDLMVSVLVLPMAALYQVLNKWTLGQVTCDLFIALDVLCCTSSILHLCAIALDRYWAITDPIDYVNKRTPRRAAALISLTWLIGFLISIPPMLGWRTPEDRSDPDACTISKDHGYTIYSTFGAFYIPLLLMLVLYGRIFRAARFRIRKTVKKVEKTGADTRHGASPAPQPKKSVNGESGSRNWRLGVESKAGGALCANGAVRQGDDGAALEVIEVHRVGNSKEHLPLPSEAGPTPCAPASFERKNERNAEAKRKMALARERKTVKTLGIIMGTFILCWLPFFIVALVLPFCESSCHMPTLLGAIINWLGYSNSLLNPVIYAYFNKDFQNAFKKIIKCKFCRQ

mice (immobility in TST) = experiment: Tail suspension test; assay type: in vivo; details: 40 mg kg^-1, n = 8 (Fig. 4)
Method in brief: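 Tail suspension test in Kunming mice (18–22 g), used as a second behavioural-despair model to confirm FST findings. Test compound at 40 mg kg−1 in 0.5% methylcellulose or DMSO, injected intraperitoneally or subcutaneously; fluoxetine at the same dose as positive control. Groups compared with control by one-way ANOVA.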

[1] = test system: 5-HT concentration in the mice brain; experiment: Determination of brain 5-HT concentration by ELISA; assay type: in vivo; details: 40 mg kg^-1, 1 h after administration, n = 8 (Fig. 5)
[2] = test system: spontaneous locomotor activity of mice; experiment: Open-field test; assay type: in vivo; details: 40 mg kg^-1, administered 1 h before the test, n = 8 (Fig. 6)
Method in brief: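 Kunming mice given test compound at 40 mg kg−1 (0.5% methylcellulose or DMSO vehicle; intraperitoneal or subcutaneous) 1 h before placement in a novel open field. Spontaneous activity is counted as line crossings (locomotion), rearing (standing on hind legs) and grooming. n = 8 per group, values as mean ± SEM.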

Compound	Antidepressant activity in FST, significance compared with the control group (mice (immobility in FST))	Ki (5-HT1A receptor) [nM]	further results
O=C1CCc2ccc(OCc3nnc(SCc4ccc(F)cc4)o3)cc2N1 [Compound 5f, 7-((5-((4-Fluorobenzyl)thio)-1,3,4-oxadiazol-2-yl)methoxy)-3,4-dihydroquinolin-2(1H)-one]	significant	–	–
O=C1CCc2ccc(OCc3nnc(SCc4ccc(Cl)cc4)o3)cc2N1 [Compound 5g, 7-((5-((4-Chlorobenzyl)thio)-1,3,4-oxadiazol-2-yl)methoxy)-3,4-dihydroquinolin-2(1H)-one]	–	1.77 ± 0.14	–
O=C1CCc2ccc(OCc3nnc(SCc4ccc(C(F)(F)F)cc4)o3)cc2N1 [Compound 5h, 7-((5-((4-Trifluoromethylbenzyl)thio)-1,3,4-oxadiazol-2-yl)methoxy)-3,4-dihydroquinolin-2(1H)-one]	–	2.73 ± 0.22	–
CC(=O)Nc1cccc(OCc2nnc(SCc3ccccc3Cl)o2)c1 [Compound 10e, N-(3-((5-((2-Chlorobenzyl)thio)-1,3,4-oxadiazol-2-yl)methoxy)phenyl)acetamide]	high significant	2.01 ± 0.18	–
CC(=O)Nc1cccc(OCc2nnc(SCc3cccc(Cl)c3)o2)c1 [Compound 10f, N-(3-((5-((3-Chlorobenzyl)thio)-1,3,4-oxadiazol-2-yl)methoxy)phenyl)acetamide]	significant	–	–
CC(=O)Nc1cccc(OCc2nnc(SCc3ccc(Cl)cc3)o2)c1 [Compound 10g, N-(3-((5-((4-Chlorobenzyl)thio)-1,3,4-oxadiazol-2-yl)methoxy)phenyl)acetamide]	high significant	1.68 ± 0.13	Relationship between dose and antidepressant activity in FST (mice (immobility in FST)): as the dose increases, the antidepressant activity increases; Antidepressant activity in TST (mice (immobility in TST)): highly significant; Effect on brain 5-HT concentration [1]: significantly (p < 0.05) increased the 5-HT concentration; Exploratory activity in open-field test (crossing, rearing, grooming) [2]: no significant difference
CC(=O)Nc1cccc(OCc2nnc(SCc3ccc(C(F)(F)F)cc3)o2)c1 [Compound 10j, N-(3-((5-((4-Trifluoromethylbenzyl)thio)-1,3,4-oxadiazol-2-yl)methoxy)phenyl)acetamide]	high significant	4.14 ± 0.16	–
CC(=O)Nc1cccc(OCc2nnc(SCc3ccc(C)cc3)o2)c1 [Compound 10m, N-(3-((5-((4-Methylbenzyl)thio)-1,3,4-oxadiazol-2-yl)methoxy)phenyl)acetamide]	significant	–	–
CNCCC(Oc1ccc(C(F)(F)F)cc1)c1ccccc1 (centres unmarked) [Fluoxetine, reference compound]	–	–	Relationship between dose and antidepressant activity in FST (mice (immobility in FST)): as the dose increases, the antidepressant activity increases; Effect on brain 5-HT concentration [1]: significantly (p < 0.05) increased the 5-HT concentration
